Assays:
[1] = test system: Rattus norvegicus; assay: Percentage of animals failing to emit 50 lever presses within 15 min in […] trained rats at a compound dose of 16 mg/kg; assay type: functional
How it was run: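 Two-lever drug discrimination in male Sprague–Dawley rats (200–220 g at start), trained against saline on LSD tartrate (0.08 mg/kg), DOI HCl (0.4 mg/kg) or LY293284 (0.025 mg/kg). FR50 food-pellet reinforcement, levers counterbalanced, 15-min sessions at 22–24 °C. %D is the share of tested rats not completing 50 lever presses within 15 min.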

[2] = test system: Rattus norvegicus; assay: Percentage of animals failing to emit 50 lever presses within 15 min in LSD trained rats at a compound dose of 16 mg/kg; assay type: functional
How it was run: (§1)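 Male Sprague–Dawley rats (200–220 g) in a two-lever, FR50 food-reinforced task. Rats were trained to discriminate saline from LSD tartrate (0.08 mg/kg), DOI HCl (0.4 mg/kg) or LY293284 (0.025 mg/kg) in 15-min sessions. %SDL is the share of rats making over 80% of presses on the drug lever. %D is the share failing to make 50 presses within 15 min. ED50 by Litchfield–Wilcoxon log-probit.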

[3] = test system: Rattus norvegicus; assay: Percentage of animals emitting >80% of lever presses in […] trained rats at a compound dose of 25.3 uM/Kg; assay type: functional; how it was run: as §1
[4] = test system: Rattus norvegicus; assay: Percentage of animals failing to emit 50 lever presses within 15 min in DOI trained rats at a compound dose of 4 mg/kg; assay type: functional; how it was run: as §1
[5] = test system: Rattus norvegicus; assay: Percentage of animals emitting >80% of lever presses in LSD trained rats at a compound dose of 50.6 uM/Kg; assay type: functional; how it was run: as §1
[6] = biological target: 5-hydroxytryptamine receptor 2B (Homo sapiens, UniProt P41595); assay: Compound was tested for the displacement of [3H]5-HT from clone human 5-hydroxytryptamine 2B receptor
How it was run: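 Membranes from AV12 cells stably expressing human 5-HT2B, 100–150 μg protein. [3H]-5-HT was about 2 nM (1.7–2.5 nM) final. Buffer was 50 mM Tris pH 7.4 with 3 mM CaCl2, 10 μM pargyline and 0.1% ascorbic acid. Drug dilutions spanned 6 log units. Incubation was 15 min at 37 °C. Nonspecific binding used 10 μM 5-HT or 1-NP. PEI-soaked GF/B filtration, scintillation counting, triplicate, sigmoid nonlinear regression.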

[7] = test system: Rattus norvegicus; assay: Percentage of animals emitting >80% of lever presses in DOI trained rats at a compound dose of 25.3 uM/Kg; assay type: functional; how it was run: as §1
[8] = test system: Rattus norvegicus; assay: Percentage of animals emitting >80% of lever presses in […] trained rats at a compound dose of 12.6 uM/Kg; assay type: functional; how it was run: as §1
[9] = test system: Rattus norvegicus; assay: Percentage of animals emitting >80% of lever presses in […] trained rats at a compound dose of 50.6 uM/Kg; assay type: functional; how it was run: as §1
[10] = test system: Rattus norvegicus; assay: Percentage of animals emitting >80% of lever presses in DOI trained rats at a compound dose of 12.6 uM/Kg; assay type: functional; how it was run: as §1

Sequence of 5-hydroxytryptamine receptor 2B (P41595 whole entry): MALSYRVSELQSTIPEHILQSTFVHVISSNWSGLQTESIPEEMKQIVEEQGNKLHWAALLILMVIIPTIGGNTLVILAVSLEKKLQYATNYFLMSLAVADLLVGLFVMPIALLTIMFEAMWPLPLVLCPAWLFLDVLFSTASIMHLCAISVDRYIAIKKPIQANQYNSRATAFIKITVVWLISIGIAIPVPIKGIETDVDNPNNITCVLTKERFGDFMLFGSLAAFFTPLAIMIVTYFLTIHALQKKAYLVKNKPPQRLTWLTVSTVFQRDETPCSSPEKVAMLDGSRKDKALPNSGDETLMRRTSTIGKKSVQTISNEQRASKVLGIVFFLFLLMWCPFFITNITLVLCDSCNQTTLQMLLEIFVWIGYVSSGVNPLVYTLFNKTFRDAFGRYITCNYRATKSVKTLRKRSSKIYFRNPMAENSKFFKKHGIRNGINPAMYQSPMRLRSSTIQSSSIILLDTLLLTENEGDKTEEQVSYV

CN(C)CCc1c[nH]c2sccc12
D [1]: 0%
D [2]: 50%
SDL [3]: 58%
D [4]: 0%
SDL [5]: 16.7%
Ki [6]: 483 nM
SDL [7]: 0%
SDL [8]: 67%
SDL [9]: 83%
SDL [10]: 0%
